≈ marks a conversion by molar mass, not a printed value.

Here are results for 7 compounds from ChEMBL document CHEMBL1157729, “Structure-activity relationship and mechanism of action studies of manzamine analogues for the control of neuroinflammation and cerebral infections” (J Med Chem, 2010).

The nature of data set [1]: Antineuroinflammatory activity in LPS-stimulated rat neonatal microglia assessed as inhibition of PMA-induced superoxide anion production preincubated 15 mins prior to PMA challenge measured after 70 mins. Type of data set: functional, cell-based.
Data set [2] deals with Candida albicans. Put plainly: Antifungal activity against Candida albicans ATCC 90028. The format is functional, organism-based. An outline of the steps:
(§1)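 Broth microdilution per modified CLSI method; samples serially diluted in 20% DMSO/saline, tested in duplicate; inocula set by OD630 of suspensions in incubation broth; growth read at 630 nm before and after incubation; amphotericin B drug control.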

The subject of data set [3] is Vero. Put plainly: Cytotoxicity against african green monkey Vero cells up to 4.6 ug/mL after 48 hrs by neutral red assay. The format is cell-based. The following applies: chlorocebus sabaeus. An outline of the steps:
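Vero cells were seeded at 25,000 cells/well and incubated for 24 h, then exposed to serially diluted samples for 48 h. Viable cells were counted by Neutral Red assay, with doxorubicin as positive control. IC50 was taken from dose-response curves.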

The subject of data set [4] is Mycobacterium tuberculosis. As to the kind of experiment: Antimycobacterial activity against Mycobacterium tuberculosis H37Rv. The format is functional, organism-based.
Data set [5] concerns Plasmodium falciparum. Put plainly: Antiplasmodial activity against chloroquine-resistant Plasmodium falciparum W2 after 72 hrs by LDH assay. The settings on record: Plasmodium falciparum, W2, 72 h; read-out: IC50. The format is functional, organism-based.
For data set [6], the system named is Plasmodium falciparum. Put plainly: Antiplasmodial activity against chloroquine-sensitive Plasmodium falciparum D6 after 72 hrs by LDH assay. The format is functional, organism-based. The following applies: Plasmodium falciparum, D6, 72 h; read-out: IC50.
A short description of data set [7]: Antineuroinflammatory activity in LPS-stimulated rat neonatal microglia assessed as drug level causing 50% PMA-induced LDH release preincubated 15 mins prior to PMA challenge measured after 70 mins. The format is functional. The gist of the method:
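Neonatal rat microglia (2 × 10^5/well) primed with E. coli LPS 0.3 ng/mL for 17 h at 35.9 °C, washed with HBSS, given compound (0.01–10 μM) or DMSO 15 min, then PMA 1 μM; LDH read spectrophotometrically after 70 min; LDH50 relative to Triton X-100 (0.1%) release; duplicates.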

Data set [8] deals with Mycobacterium intracellulare. Put plainly: Antimycobacterial activity against Mycobacterium intracellular ATCC 23068. The format is functional, organism-based. An outline of the steps: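 Modified Franzblau method; samples serially diluted in 20% DMSO/saline, tested in duplicate; inoculum set by OD630; fluorescence read at 544ex/590em before and after incubation; ciprofloxacin drug control.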

The nature of data set [9]: Antineuroinflammatory activity in LPS-stimulated rat neonatal microglia assessed as inhibition of PMA-induced TXB2 production preincubated 15 mins prior to PMA challenge measured after 70 mins. Type of data set: functional, cell-based.
For data set [10], the system named is Cryptococcus neoformans. As to the kind of experiment: Antifungal activity against Cryptococcus neoformans ATCC 90113. Type of data set: functional, organism-based. The gist of the method: as §1
The test system of data set [11] is Vero. As to the kind of experiment: Cytotoxicity against african green monkey Vero cells after 48 hrs by neutral red assay. The settings on record: chlorocebus sabaeus. Type of data set: cell-based. An outline of the steps:
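Vero cells seeded at 25,000/well and grown 24 h, then exposed to serially diluted samples for 48 h. Viable cells measured by neutral red assay, with doxorubicin as positive control. IC50 taken from dose-response curves.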

For `CN1CCc2c([nH]c3ccccc23)C1C1=C[C@@]2(O)CC/C=C\CCCCN3CC[C@@H]1[C@]1(C[C@@H]4/C=C\CCCCN4[C@H]12)C3` (some centres undefined), the IC50 in data set [1] is > 10 µM; in [2], > 20 µg/mL; in [5] it was 0.44 µg/mL (≈ 0.776 µM); in data set [6] it was 0.31 µg/mL (≈ 0.547 µM); in [8], 0.7 µg/mL (≈ 1.23 µM); in data set [9], 12.2 µM. Besides, the IC50 in [10] turned out to be 6 µg/mL (≈ 10.6 µM). The Activity entry in data set [3] was “Non-toxic”; in [7] it was 8 µM. In addition, the minimal inhibitory concentration (MIC) in data set [4] is > 64 µg/mL.

Turning to `COc1ccc2[nH]c3c(c2c1)CCNC3C1=C[C@@]2(O)CC/C=C\CCCCN3CC[C@@H]1[C@]1(C[C@@H]4/C=C\CCCCN4[C@H]12)C3` (some centres undefined), the IC50 in data set [1] is 2.2 µM; in data set [2], > 20 µg/mL; in data set [5] it was 0.064 µg/mL (≈ 0.11 µM); in data set [6], 0.057 µg/mL (≈ 0.0978 µM); in data set [11] it was 0.2 µg/mL (≈ 0.343 µM); in data set [8], 0.2 µg/mL (≈ 0.343 µM). Besides, the IC50 in data set [9] is 1.65 µM; in data set [10] it was 2 µg/mL (≈ 3.43 µM). For the same compound, the MIC in [4] was > 64 µg/mL. Also, the Activity in data set [7] was found to be 3 µM.

As to `COc1ccc2[nH]c3c(C4=C[C@@]5(O)CC/C=C\CCCCN6CC[C@@H]4[C@]4(C[C@@H]7/C=C\CCCCN7[C@H]45)C6)nccc3c2c1` [6-METHOXYMANZAMINE A], the IC50 was found to be 0.1 µM in data set [1]; 5 µg/mL (≈ 8.64 µM) in [2]; 0.058 µg/mL (≈ 0.1 µM) in [5]; 0.028 µg/mL (≈ 0.0484 µM) in [6]; 0.5 µg/mL (≈ 0.864 µM) in [11]; 0.8 µg/mL (≈ 1.38 µM) in data set [8]. For the same compound, the values for the IC50 in data set [9] and in [10] were 0.11 µM and 3 µg/mL (≈ 5.18 µM), respectively. The MIC in [4] is > 64 µg/mL. Besides, the Activity in data set [7] is >10 µM.

In the case of `O=[N+]([O-])c1ccc2[nH]c3c(C4=C[C@@]5(O)CC/C=C\CCCCN6CC[C@@H]4[C@]4(C[C@@H]7/C=C\CCCCN7[C@H]45)C6)nccc3c2c1` [6-NITROMANZAMINE A], the IC50 in data set [2] was > 20 µg/mL; in data set [5], 0.028 µg/mL (≈ 0.0472 µM); in data set [6] it was 0.018 µg/mL (≈ 0.0303 µM); in data set [11], 270 µg/mL (≈ 455 µM); in data set [8] it was 0.15 µg/mL (≈ 0.253 µM); in [10], 2.5 µg/mL (≈ 4.21 µM). This compound showed an MIC in data set [4] of 1.6 µg/mL (≈ 2.69 µM).

Consider `CC(=O)Oc1cccc2c1[nH]c1c(C3=C[C@@]4(O)CC/C=C\CCCCN5CC[C@@H]3[C@]3(C[C@@H]6/C=C\CCCCN6[C@H]34)C5)nccc12` [8-ACETOXYMANZAMINE A], for which the values for the IC50 in data set [6] and in [11] were 0.029 µg/mL (≈ 0.0478 µM) and 670 µg/mL (≈ 1100 µM), respectively.

Regarding `CC(C)CCn1c2ccccc2c2ccnc(C3=C[C@@]4(O)CC/C=C\CCCCN5CC[C@@H]3[C@]3(C[C@@H]6/C=C\CCCCN6[C@H]34)C5)c21` [9-N-ISOPENTYLMANZAMINE A], the IC50 in data set [1] is 3.2 µM; in data set [2], > 20 µg/mL; in data set [5], 3.8 µg/mL (≈ 6.14 µM); in data set [6] it was 2.3 µg/mL (≈ 3.72 µM); in data set [8] it was 6.5 µg/mL (≈ 10.5 µM); in data set [9], 3.2 µM. In data set [10], the IC50 is > 20 µg/mL. Besides, the Activity result in [3] is “Non-toxic”; in data set [7] it was >10 µM. In data set [4], this compound registered an MIC of 128 µg/mL (≈ 207 µM).

As to `Cn1c2ccccc2c2ccnc(C3=C[C@@]4(O)CC/C=C\CCCCN5CC[C@@H]3[C@]3(C[C@@H]6/C=C\CCCCN6[C@H]34)C5)c21` [9-N-METHYLMANZAMINE A], the IC50 was > 10 µM in [1]; > 20 µg/mL in data set [2]; 1 µg/mL (≈ 1.78 µM) in data set [5]; 1.9 µg/mL (≈ 3.38 µM) in data set [6]; > 20 µg/mL in data set [8]; > 10 µM in data set [9]. Also, the IC50 in [10] is > 20 µg/mL. In addition, the results for the Activity entry in data set [3] and in data set [7] were “Non-toxic” and >10 µM, respectively. In addition, the MIC in [4] was > 64 µg/mL.

One may read the IC50 as the concentration that inhibits the measured activity by half. As a reminder, the MIC is the least concentration at which growth counts as inhibited.
